Assay results taken from paper PMC10432884 (Clinical and Translational Science, 2023).
Where two headings read alike, the source gives them in different places.

Legend:
[1] = Plasma protein binding, equilibrium dialysis; type: in vitro ADME, human; details: assumed from protein binding
Summary of the method: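 In vitro equilibrium dialysis of test compound at 1 and 10 μM in human plasma (also mouse, rat, dog and monkey). Mean percentage bound was determined. The free fraction was used to correct CSF/plasma concentration ratios.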

healthy subjects [2] = system: healthy subjects
healthy subjects [3] = experiment: First-in-human trial, all phases: overall safety and tolerability; type: in vivo
Summary of the method: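 Safety covered all dosed subjects in the SAD, MAD and FI phases: AEs (MedDRA 21.1), concomitant medication, vital signs, ECGs, physical exams and safety labs. BP was taken after 5 min supine, then ≥1 min sitting and 1–3 min standing. Orthostasis was defined as an SBP fall ≥20 mmHg or DBP fall ≥10 mmHg within 3 min standing. TEAEs were summarized by treatment, organ class, severity and drug-relatedness.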

[4] = MAD pooled zagociguat group (n = 32)
[5] = same subject, 2 mg q.d., day 30

Fc1ccccc1Cc1nc(-c2nc(C(F)(F)F)n[nH]2)cn2ccnc12 [zagociguat, 8‐(2‐fluorobenzyl)‐6‐(3‐(trifluoromethyl)‐1H‐1,2,4‐triazol‐5‐yl)imidazo[1,2‐a]pyrazine]
Free zagociguat concentration in human plasma, of total concentration [1]: 1.11% | Subjects discontinued from study drug due to ≥1 TEAE (healthy subjects [2]; MAD 2 mg (n = 8)): 0 n | Subjects with ≥1 SAE (healthy subjects [2]; MAD 2 mg (n = 8)): 0 n | Subjects with ≥1 TEAE (healthy subjects [2]; MAD 2 mg (n = 8)): 6 (75%) n (%) | Subjects with ≥1 study drug related TEAE (healthy subjects [2]; MAD 2 mg (n = 8)): 6 n | TEAEs (healthy subjects [2]; MAD 2 mg (n = 8)): 17 n | Subjects discontinued from study drug due to ≥1 TEAE (healthy subjects [2]; MAD 5 mg (n = 8)): 0 n | Subjects with ≥1 SAE (healthy subjects [2]; MAD 5 mg (n = 8)): 0 n | Subjects with ≥1 TEAE (healthy subjects [2]; MAD 5 mg (n = 8)): 8 (100%) n (%) | Subjects with ≥1 study drug related TEAE (healthy subjects [2]; MAD 5 mg (n = 8)): 7 n | TEAEs (healthy subjects [2]; MAD 5 mg (n = 8)): 27 n | Subjects discontinued from study drug due to ≥1 TEAE (healthy subjects [2]; MAD 10 mg (n = 8)): 0 n | Subjects with ≥1 SAE (healthy subjects [2]; MAD 10 mg (n = 8)): 0 n | Subjects with ≥1 TEAE (healthy subjects [2]; MAD 10 mg (n = 8)): 8 (100%) n (%) | Subjects with ≥1 study drug related TEAE (healthy subjects [2]; MAD 10 mg (n = 8)): 5 n | TEAEs (healthy subjects [2]; MAD 10 mg (n = 8)): 19 n | Subjects with GI TEAEs (healthy subjects [2]; MAD 10 mg group): five | Subjects discontinued from study drug due to ≥1 TEAE (healthy subjects [2]; MAD 15 mg (n = 8)): 0 n | Subjects with ≥1 SAE (healthy subjects [2]; MAD 15 mg (n = 8)): 0 n | Subjects with ≥1 study drug related TEAE (healthy subjects [2]; MAD 15 mg (n = 8)): 5 n | TEAEs (healthy subjects [2]; MAD 15 mg (n = 8)): 18 n | Orthostatic hypotension events (healthy subjects [2]; MAD phase): No orthostatic hypotension events | Subjects discontinued from study drug due to ≥1 TEAE (healthy subjects [2]; [4]): 0 n | Subjects with ≥1 SAE (healthy subjects [2]; [4]): 0 n | Subjects with ≥1 study drug related TEAE (healthy subjects [2]; [4]): 23 n | TEAEs (healthy subjects [2]; [4]): 81 n | Tolerability (healthy subjects [2]; multiple doses up to 15 mg q.d. for 14 days): well‐tolerated with no safety signals | AST, peak (healthy subjects [2]; one subject, 2 mg q.d., day 16 (after last dose), normal range < 35 U/L): 49 U/L | ALT, peak (healthy subjects [2]; one subject, 2 mg q.d., day 16 (after last dose), normal range < 45 U/L): 92 U/L | GGT, peak (healthy subjects [2]; one subject, 2 mg q.d., day 16 (after last dose), normal range < 55 U/L): 22 U/L | ALT at follow-up (healthy subjects [2]; [5]): 49 U/L | AST at follow-up (healthy subjects [2]; [5]): 43 U/L | GGT at follow-up (healthy subjects [2]; [5]): 23 U/L | Severity of observed TEAEs (healthy subjects [3]; across all study phases): mild and transient | Tolerability (healthy subjects [3]; all doses evaluated, all study phases): well‐tolerated | Bleeding time and bleeding events (healthy subjects [3]; all phases): no increases in bleeding time nor any bleeding events | Deaths or other serious AEs (healthy subjects [3]; all study phases): No deaths or other serious AEs
